Assay [1] can be described thus: inhibitors of TNFa-induced NFkB p65 translocation, primary screen, imaging, HUVEC, MLSMR starter and 10KST1 sets (AID 438;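 active = inhibition above 20% together with a positive visual image hit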;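 also: compound added about 3h40 before a 20 min TNFalpha stimulation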;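 as to inhibition: signal is the nuclear over cytoplasmic p65 intensity ratio per well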). The conditions noted are these: HUVEC TNFa-induced p65 nuclear translocation; cell count: measured here: nuclei count (cytotoxicity indicator), at 2.08 µM; inhibition: at 2 µM, stronger effect = higher value, 0% TNFa-plus-vehicle, 100% no-TNFa wells.
A short description of assay [2]: reduction of polyQ htt aggregates in cells – imaging, exon1htt(103Q)mCFP cells, high-content imaging, primary screen (AID 483;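 active = visual image review flags a hit and inhibition of aggregation exceeds 20%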;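 also: compound exposure lasted 3 days before fixation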;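 as to nuclei count: percent of the per-plate median nuclei count of sample wells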). The settings on record: exon1htt(103Q)mCFP cell line, aggregate imaging, at 2 µM; inhibition of aggregation: stronger effect = higher value; nuclei count: measured here: cell count, toxicity.
Assay [3] is described as follows: endothelial E-selectin expression blockers – imaging, HUVEC, immunofluorescence, MLSMR starter and 10KST1 sets, primary screen (AID 487;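 active = visually confirmed hit in the image check and inhibition above 20%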;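 as to inhibition: signal is fraction of cell area covered by stained E-selectin grains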;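 as to nuclei count: 100% = median nuclei count of all wells on the same plate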). The settings on record: HUVEC TNFalpha-induced E-selectin immunofluorescence imaging, at 2 µM; inhibition: stronger effect = higher value; nuclei count: measured here: cell number, toxicity.
Assay [4] deals with Voltage-gated potassium channel subunit beta-2 (Rattus norvegicus) (UniProt P62483). Briefly: inhibitors of rat Kvbeta2 reductase activity – biochemical, NADPH fluorescence, primary screen (AID 622;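 active = fluorescence slope higher than the sample average by over 3 SD, cut at about -0.22 in these data, passing the limit was not always enough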;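 also: slope of raw intensity against log time taken from 70 to 1610 s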). The conditions noted are these: recombinant KvBeta, 4-cyanobenzaldehyde reduction, at 10 µM, stronger effect = higher value.
The target is the same in assay [5]. Briefly: enhancers of rat Kvbeta2 NADPH turnover – biochemical, NADPH fluorescence, primary screen (AID 623).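 Also: fluorescence intensity change per second fitted from 20 to 320 s.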 The conditions noted are these: Recombinant KvBeta, NADPH fluorescence decrease slope, 10 min; at 10 µM; stronger effect = lower value.
Assay [6] deals with Muscarinic acetylcholine receptor M4 (Homo sapiens) (UniProt P08173). The assay can be described thus: M4-linked GIRK flux change, two-sided – cell-based, HEK293 M4/GIRK, thallium flux, BTC-AM, M4 allosteric agonist project, primary screen (AID 625;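 active = fluorescence slope after compound addition differing from the mean of all tested samples at 99.7% confidence, mostly higher but some lower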;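 also: thallium influx through GIRK channels coupled to M4 in HEK293 cells with BTC-AM dye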). The settings on record: at 10 µM, actives lie on both sides. A digest of the protocol:
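System: HEK293 cells with M4 receptor and GIRK channels | Incubation: Cells overnight at 37 °C, BTC-AM loading 1 h, reads 2 min total | Technique: Kinetic BTC-AM fluorescence sampled at 1 Hz, 10 s pre-addition baseline | Measure: Post-addition slope, 15–24 s, of baseline-normalized fluorescence | Control set: Carbachol positive, DMSO negative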

The nature of assay [7]: blockers of RIG-like receptor reporter activation – cell-based, Sendai virus stimulus, luciferase, 10K MLSCN set, TLR/RLR signaling modifier project, primary screen (AID 602276;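 active = inhibition at or above 50% at 10 µM; inactive = inhibition below 50%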;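 also: firefly luciferase from ISG56 promoter only with Renilla not read in this screen; 0% = Sendai virus plus DMSO and 100% = medium plus DMSO without virus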). The settings on record: HEK293 RL24 IRF3 luciferase reporter, at 10 µM, stronger effect = higher value. (In general: A reporter such as luciferase makes a cellular process visible.)
A short description of assay [8]: TLR3 IRF3 reporter activation blockers – cell-based, poly I:C stimulus, luciferase, 10K MLSCN set, primary screen (AID 602277;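 active = inhibition of the reporter signal at or above 50%; inactive = inhibition below 50%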). The conditions noted are these: HEK293-TLR3 RL24 IRF3 luciferase reporter, at 10 µM, stronger effect = higher value.

Calls of active or inactive are those of the source.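 The calls were made as follows, unless noted: active = NADPH fluorescence slope more negative than the mean of all samples by about 3 SD, 99.7% confidence; inactive = the rest.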

Sequence of Muscarinic acetylcholine receptor M4 (Homo sapiens) (P08173 whole entry, looked up): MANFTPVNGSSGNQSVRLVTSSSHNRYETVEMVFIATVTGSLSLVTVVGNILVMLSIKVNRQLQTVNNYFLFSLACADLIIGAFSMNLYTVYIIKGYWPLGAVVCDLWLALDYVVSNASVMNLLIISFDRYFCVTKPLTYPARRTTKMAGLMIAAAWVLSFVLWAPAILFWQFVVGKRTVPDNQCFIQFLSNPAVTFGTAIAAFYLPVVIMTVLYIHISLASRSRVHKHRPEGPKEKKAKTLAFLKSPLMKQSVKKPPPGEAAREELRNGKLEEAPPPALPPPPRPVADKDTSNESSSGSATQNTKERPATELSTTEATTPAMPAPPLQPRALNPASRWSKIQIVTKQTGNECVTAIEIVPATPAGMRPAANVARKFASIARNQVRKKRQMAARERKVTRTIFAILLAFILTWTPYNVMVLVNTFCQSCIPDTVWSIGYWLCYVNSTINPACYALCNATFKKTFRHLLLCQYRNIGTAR
Sequence of Voltage-gated potassium channel subunit beta-2 (Rattus norvegicus) (P62483 whole entry, looked up): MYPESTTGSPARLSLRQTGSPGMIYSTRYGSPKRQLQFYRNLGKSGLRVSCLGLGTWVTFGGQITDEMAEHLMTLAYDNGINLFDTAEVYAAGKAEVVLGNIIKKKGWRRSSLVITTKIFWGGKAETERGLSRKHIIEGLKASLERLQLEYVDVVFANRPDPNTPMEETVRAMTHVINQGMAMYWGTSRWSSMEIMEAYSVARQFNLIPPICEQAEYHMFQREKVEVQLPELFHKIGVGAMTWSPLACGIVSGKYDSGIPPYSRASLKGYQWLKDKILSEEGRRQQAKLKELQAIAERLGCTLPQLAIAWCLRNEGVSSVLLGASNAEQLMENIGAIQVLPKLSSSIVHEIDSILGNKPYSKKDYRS

What is called inhibition is the change of the read-out against control, counted positive when it falls. Take `O=C1C=C(NCc2ccco2)C2(CCCCC2)O1`: the cell count in assay [1] came out at 495. Moreover, the inhibition was 7.6% (inactive) in assay [1], -229% (inactive) in assay [3], 17.4% (inactive) in assay [7] and 20.2% (inactive) in assay [8]. Further, the inhibition of aggregation in assay [2] was 0.6% (inactive). In addition, the nuclei count came out at 97.5% in assay [2] and 125% in assay [3]. In addition, the fluorescence slope in assay [4] is -0.569 (inactive); in assay [6], 0.00577 (inactive). The NADPH fluorescence slope in assay [5] was -5.7e-05 (inactive).

With `O=C(CSc1nc2ccccc2n1CC(=O)N1CCCC1)Nc1nccs1`, the cell count in assay [1] was found to be 676. Further, the inhibition in assay [1] was 1% (inactive); in assay [3] it was -3.7% (inactive); in assay [7], 2.67% (inactive); in assay [8], 14% (inactive). Moreover, the inhibition of aggregation in assay [2] is -9.6% (inactive). The nuclei count was determined as 99.7% in assay [2] and 131% in assay [3]. In addition, the values for the fluorescence slope in assay [4] and in assay [6] were -0.484 (inactive) and 0.00508 (inactive), respectively. The NADPH fluorescence slope in assay [5] is -0.000183 (inactive).

As to `N#CC(C(=O)C1CCCCC1)c1nc2ccccc2[nH]1` (centres undefined), the cell count in assay [1] was 723. Besides, the inhibition in assay [1] was -2% (inactive); in assay [3], -107% (inactive); in assay [7], 4.07% (inactive); in assay [8], -10.7% (inactive). Also, in assay [2], the inhibition of aggregation was -11.3% (inactive). Also, the nuclei count in assay [2] is 101%; in assay [3], 128%. Besides, the figures for the fluorescence slope in assay [4] and in assay [6] were -0.6 (inactive) and 0.00531 (inactive), respectively. Moreover, the NADPH fluorescence slope in assay [5] is 3e-06 (inactive).

Turning to `CCN(c1ccccc1)S(=O)(=O)c1ccc(F)cc1C`, the cell count in assay [1] is 207. Further, the inhibition is 4.7% (inactive) in assay [1], -11.8% (inactive) in assay [3], 12.3% (inactive) in assay [7] and 22.6% (inactive) in assay [8]. Moreover, the inhibition of aggregation in assay [2] is -4.7% (inactive). The nuclei count came out at 66.7% in assay [2] and 119% in assay [3]. In addition, the fluorescence slope in assay [4] was -0.58 (inactive); in assay [6], 0.00509 (inactive). Moreover, the NADPH fluorescence slope in assay [5] was -2.3e-05 (inactive).

Consider `CC(=O)N1CCc2cc(S(=O)(=O)CCC(=O)N3CCN(C(=O)c4ccco4)CC3)ccc21`, for which the cell count in assay [1] was determined as 519. Also, the inhibition was 2.2% (inactive) in assay [1], -51.9% (inactive) in assay [3], 12.3% (inactive) in assay [7] and 17.8% (inactive) in assay [8]. For the same molecule, in assay [2], the inhibition of aggregation is 7.5% (inactive). Besides, the nuclei count came out at 105% in assay [2] and 116% in assay [3]. Besides, the results for the fluorescence slope in assay [4] and in assay [6] were -0.413 (inactive) and 0.00737 (inactive), respectively. Besides, in assay [5], the NADPH fluorescence slope was -4e-05 (inactive).

As for `Cc1ccc(-c2nc(-c3cccnc3)no2)c(C)c1`, the cell count in assay [1] amounted to 357. In addition, the inhibition in assay [1] is 4.2% (inactive); in assay [3] it was -54.5% (inactive); in assay [7], -33.6% (inactive); in assay [8] it was -111% (inactive). The inhibition of aggregation in assay [2] was -8% (inactive). For the same molecule, the nuclei count in assay [2] amounted to 107%; in assay [3], 105%. The fluorescence slope in assay [4] was -0.571 (inactive); in assay [6], 0.00802 (inactive). The NADPH fluorescence slope in assay [5] is -3.5e-05 (inactive).

Regarding `CCOC(=O)c1sc2ncn(/N=C/N(C)C)c(=O)c2c1C`, in assay [1], the cell count was 415. The inhibition in assay [1] was -2.7% (inactive); in assay [3] it was 20.9% (inactive); in assay [7], 5.64% (inactive); in assay [8] it was 6.76% (inactive). In addition, the inhibition of aggregation in assay [2] was 40.3% (active). The nuclei count in assay [2] amounted to 72.6%; in assay [3] it was 85.9%. Moreover, the fluorescence slope in assay [4] was -0.385 (inactive); in assay [6], 0.00524 (inactive). The NADPH fluorescence slope in assay [5] was 6.4e-06 (inactive).

Turning to `O=C(OCc1nnc(-c2ccccc2)o1)C1=COCCO1`, in assay [1], the cell count was 462. The inhibition in assay [1] was 0% (inactive); in assay [3], -58.4% (inactive); in assay [7], -2.24% (inactive); in assay [8] it was -6.55% (inactive). Besides, the inhibition of aggregation in assay [2] was 5.5% (inactive). Also, the nuclei count in assay [2] worked out at 71.7%; in assay [3], 110%. For the same molecule, the figures for the fluorescence slope in assay [4] and in assay [6] were -0.432 (inactive) and 0.00605 (inactive), respectively. In addition, the NADPH fluorescence slope in assay [5] was -1.1e-05 (inactive).

Take `CN(C)CCSc1nnc2sc3ccccc3n12`: the cell count in assay [1] is 599. In addition, the inhibition in assay [1] was -5% (inactive); in assay [3], -71.5% (inactive); in assay [7], -0.357% (inactive); in assay [8], 12.6% (inactive). Moreover, the inhibition of aggregation in assay [2] was -2.2% (inactive). The nuclei count in assay [2] is 105%; in assay [3], 110%. The results for the fluorescence slope in assay [4] and in assay [6] were -0.477 (inactive) and 0.00534 (inactive), respectively. For the same molecule, the NADPH fluorescence slope in assay [5] is -5.9e-05 (inactive).

`O=S(=O)(c1ccccc1)N1CCSC1c1ccco1` (centres undefined): in assay [1], the cell count turned out to be 444. Moreover, the inhibition was 1.2% (inactive) in assay [1], 33.5% (inactive) in assay [3], -30.7% (inactive) in assay [7] and -9.12% (inactive) in assay [8]. Further, the inhibition of aggregation in assay [2] was 7% (inactive). Moreover, the values for the nuclei count in assay [2] and in assay [3] were 100% and 102%, respectively. For the same molecule, the fluorescence slope is -0.555 (inactive) in assay [4] and 0.00572 (inactive) in assay [6]. In addition, the NADPH fluorescence slope in assay [5] is -4e-05 (inactive).

Take `O=C(Cn1c(SCC(=O)N2CCCc3ccccc32)nc2ccccc21)N1CCCC1`: in assay [1], the cell count turned out to be 723. The inhibition in assay [1] is -5.1% (inactive); in assay [3], -126% (inactive); in assay [7], 1.52% (inactive); in assay [8] it was 20.1% (inactive). Moreover, the inhibition of aggregation in assay [2] was -15.7% (inactive). For the same molecule, the figures for the nuclei count in assay [2] and in assay [3] were 107% and 124%, respectively. In addition, the fluorescence slope is -0.458 (inactive) in assay [4] and 0.00587 (inactive) in assay [6]. Further, the NADPH fluorescence slope in assay [5] was -3.6e-05 (inactive).

As to `N#CCSc1nc2c(c(C3CC=CCC3)c1C#N)CCC2` (centres undefined), the cell count in assay [1] was 436. For the same molecule, the inhibition in assay [1] was 8% (inactive); in assay [3], -44.5% (inactive); in assay [7], -0.626% (inactive); in assay [8] it was 27.7% (inactive). In addition, the inhibition of aggregation in assay [2] was -9.6% (inactive). In addition, the nuclei count was 100% in assay [2] and 112% in assay [3]. The fluorescence slope in assay [4] was -0.552 (inactive); in assay [6], 0.00409 (inactive). In addition, in assay [5], the NADPH fluorescence slope is -1.6e-05 (inactive).

For `c1ccc(OCCOc2ncnc3sccc23)cc1`, the cell count in assay [1] worked out at 395. Besides, the inhibition in assay [1] is -22% (inactive); in assay [3], -62.1% (inactive); in assay [7] it was -2.1% (inactive); in assay [8], -65.8% (inactive). The inhibition of aggregation in assay [2] was -0.7% (inactive). For the same molecule, the nuclei count is 106% in assay [2] and 125% in assay [3]. For the same molecule, the fluorescence slope in assay [4] is -0.583 (inactive); in assay [6], 0.00602 (inactive). Also, the NADPH fluorescence slope in assay [5] is -5e-05 (inactive).

For `COc1ccc(C(F)(F)F)cc1NC(=O)c1nc2nc(C)cc(C(F)F)n2n1`, the cell count in assay [1] stood at 800. In addition, the inhibition is 16.4% (inactive) in assay [1], -22.3% (inactive) in assay [3], 5.86% (inactive) in assay [7] and 10.9% (inactive) in assay [8]. Also, the inhibition of aggregation in assay [2] is 14.9% (inactive). Besides, the values for the nuclei count in assay [2] and in assay [3] were 94.5% and 103%, respectively. The fluorescence slope in assay [4] was -0.498 (inactive); in assay [6], 0.00547 (inactive). For the same molecule, the NADPH fluorescence slope in assay [5] was -2e-05 (inactive).

These data come from PubChem BioAssay.
